Compound activity as filed in PubChem.
This excerpt belongs to a sample that is enriched for hits.
UPR CHOP act: apoptotic UPR (CHOP) activation; CHO-CHOP luciferase reporter, luminescence; percent of tunicamycin response over DMSO baseline; activation, % at 10 µM; actives 0.34% (n = 330,000); AID 449763;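 active means at 10 µM dose, activation of 40% or more, normalized to positive control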
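Dosing – one dose, 10 µM in 0.5% DMSO · System – CHO-CHOP cells, stable luciferase reporter of PERK-eIF2a-CHOP signalling · Input – 500 cells/well · Control set – tunicamycin 10 µg/mL final as positive, DMSO-only wells as negative · Timing – 6 h compound treatment, 37 °C · Measure – % activation vs tunicamycin · Technique – luminescence read with Steady-Glo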
XBP1 UPR activ: activators of adaptive arm of unfolded protein response (XBP1); CHO-XBP1 luciferase reporter, IRE1-XBP1 UPR activation, luminescence; percent of tunicamycin response, DMSO as zero; activation, % at 20 µM; actives 0.33% (n = 330,000);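 active means versus positive control, 20 µM dose yields 30% or more activation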
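Material: CHO cell line with stable XBP1 luciferase reporter; buffer or medium: F12 medium containing 10% fetal bovine serum; compound: single point, 20 µM final compound, 1% DMSO; incubation: 6 h treatment, 37 °C; measured by: glow luminescence from Steady-Glo reagent; evaluation: activation, % of tunicamycin; control set: tunicamycin high, DMSO low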
CHOP inhibitor: inhibitors of CHOP induction in ER stress response. CHO-K1 CHOP-promoter luciferase, tunicamycin-induced, 15-18 h. actives 3.8% (n = 220,000). inhibition, % at 10 µM;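 active means compounds that reduced the stress-induced luciferase reporter signal by more than about 70% of percent inhibition, limit read from the data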
L major viab: reduces viability of Leishmania major promastigotes. resazurin fluorescence viability. inhibition, % at 10 µM. actives 9% (n = 200,000); in the data active means inhibition above about 50%;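 further: promastigotes grown with compound for 44 hours at 28 °C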
Dynein cargo inh: dynein cargo transport inhibition | AID 1381 | actives 0.47% (n = 220,000) | 3617.4 mouse cells, GR-EGFP nuclear translocation imaging; test concentration mostly 20 µM; stimulated with dexamethasone, 1 µM; stronger effect = lower value | z-score, hits read low;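 active means plate z-score of nuclear minus cytoplasmic receptor signal below a set negative limit, without overly bright fluorescence or cell loss, cut at about -3.5 in these data, passing the limit was not always enough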;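 further: z-score of nuclear minus cytoplasmic ring GR-EGFP intensity difference per well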
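Schedule: 48 h induction, then 1 h compound, then 30 min agonist, 37 °C. Buffer or medium: tetracycline-free induction medium containing charcoal-stripped FBS. Reagent: 1.0 µM final dexamethasone stimulus. Evaluation: nuclear versus cytoplasmic GR-EGFP signal, averaged per well. Signal: high-content fluorescence imaging after fixation.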
T cruzi inh: blocks replication of Trypanosoma cruzi; inhibition, % (test concentration not listed); T. cruzi beta-gal in NIH3T3, luminescence, 90 h; actives 1.4% (n = 300,000);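 active means mean inhibition across valid replicates above about 55%, limit read from the data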;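 further: signal also drops with host cell toxicity which is not excluded here; higher percent means less beta-gal luminescence so fewer parasites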
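Assay system: NIH/3T3 host cells with β-galactosidase reporter T. cruzi; input: 5,000 host fibroblasts per well; compound: single 50 nL compound addition per well in DMSO; timing: ≥90 h infection period, 3 h prior cell attachment; measured by: GalScreen β-gal luminescence, detergent lysis, 60 min; evaluation: percent inhibition of parasite-derived β-gal signal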
Each line names hits and unclear results; the compound was inactive in the other large screens; ! = a repeat was not active.

Cc1cc(C)c(NC(=S)N(CCCN2CCN(C)CC2)Cc2cccs2)c(C)c1	none
CN1CCN(C(=O)c2ccc(CSc3ccc(Cl)cc3)cc2)CC1	L major viab 100
O=C(Nc1ccccc1)N1CCC(O)(c2cccc(C(F)(F)F)c2)CC1	none (no result: CHOP inhibitor, L major viab, Dynein cargo inh)
Cc1ccc2c(c1)/C(=N/OS(=O)(=O)c1ccccc1)CCS2	none (no result: CHOP inhibitor)
c1ccc(-c2nc3c(ccc4ccccc43)[nH]2)nc1	L major viab 100
O=C(N/N=C/c1ccccc1)c1c(O)c2ccccc2[nH]c1=O	CHOP inhibitor 78.3
Cc1ccnn1-c1ccc(C(=O)OCC(=O)Nc2ccc(F)cc2)cc1	none (no result: CHOP inhibitor, L major viab, Dynein cargo inh, T cruzi inh)
O=C(C1CC1)N1CCc2cc(S(=O)(=O)NCCCN3CCCCC3)ccc21	none (no result: CHOP inhibitor, L major viab, Dynein cargo inh)
O=C(Nc1cc(Cl)ccc1O)c1snnc1-c1ccccc1	CHOP inhibitor 82.1
COc1cc2c(cc1OC)CN(C(=O)COc1ccc(C)c(C)c1)CC2	T cruzi inh 56
Cc1c2cc(O)c(=O)cc-2oc2cc(O)c(O)cc12	Dynein cargo inh -5.3!
CC(C)CSc1nnc2c(n1)[nH]c1ccccc12	none
O=S(=O)(c1ccc(F)cc1)N1CC2CCCN2c2ccc(C(F)(F)F)cc21 (stereo unspecified)	CHOP inhibitor 75
CCN(CC)C(=O)CSc1nc(N)c2c3c(sc2n1)CC(C)CC3 (stereo unspecified)	L major viab 64
O=C(c1ccco1)N1CCN(CCCCOc2cccc3ccccc23)CC1	L major viab 87.5
Cc1ccc(OCCCCn2ccnc2)c([N+](=O)[O-])c1	L major viab 96
CCOC(=O)c1c(NC(=O)CN2C(=O)NC(C)(c3ccccc3)C2=O)sc(C)c1C (stereo unspecified)	L major viab 70
COc1ccc(C2=Nn3c(nnc3-c3ccccc3)SC2)cc1OC	none
CN(C)c1ccc(NC(=O)CN2C(=O)CC(c3ccccc3)=Nc3ccccc32)cc1	CHOP inhibitor 91.0
COc1ccc([N+](=O)[O-])cc1NC(=O)COC(=O)c1ccccc1O	none (no result: L major viab)
N#Cc1cccc(C#N)c1NCC1CCCO1 (stereo unspecified)	none (no result: CHOP inhibitor, L major viab, Dynein cargo inh)
COc1ccc(Cl)c2c1[nH]c1nc(SCc3cccnc3)nnc12	CHOP inhibitor 86.1
C=CCOC(=O)C1=C(C)NC(SC)=C(C#N)C1c1ccc(OCC)cc1 (stereo unspecified)	CHOP inhibitor 95
CN1CCN(c2ccc(S(=O)(=O)N3CCCCC3)cc2NC(=O)COc2cccc(Cl)c2)CC1	T cruzi inh 66 (no result: CHOP inhibitor, L major viab, Dynein cargo inh)
CN(C)CCCNS(=O)(=O)c1ccc(N2CCN(Cc3ccc4c(c3)OCO4)CC2)c([N+](=O)[O-])c1	none (no result: CHOP inhibitor, L major viab, Dynein cargo inh)
Oc1cccc(Nc2c3ccccc3nc3ccccc23)c1	T cruzi inh 70 (no result: CHOP inhibitor, L major viab, Dynein cargo inh)
S=C(NCc1ccccc1)Nc1cccc(Cl)c1	none
CCCC(=O)Nc1ccc2oc(-c3ccc(OC)c(Br)c3)nc2c1	CHOP inhibitor 96
CCCn1cnc2cc(NC(=O)c3cccs3)ccc21	none
O=C(CSc1nncs1)Nc1nnc(-c2ccccc2)o1	none (no result: CHOP inhibitor, L major viab, Dynein cargo inh)
Cc1ccc(NC(=O)c2ccc3nc(N4CCOCC4)sc3c2)c(Cl)c1	none (no result: CHOP inhibitor, L major viab, Dynein cargo inh)
O=C(CCc1ccccc1)c1nnc(-c2ccccc2)o1	none
c1ccc(CN2CCN(c3ncnc4c3[nH]c3ccccc34)CC2)cc1	CHOP inhibitor 87, L major viab 89
O=C(CN(C(=O)CCC(=O)Nc1nccs1)c1ccccc1F)NCC1CCCO1 (stereo unspecified)	CHOP inhibitor 73
O=C(N/N=C/c1ccc(-c2ccccc2Cl)o1)c1ccccc1	T cruzi inh 75
Cc1ccc(NC(=O)CSc2nn(-c3ccc(Cl)cc3)c(=S)s2)cc1S(=O)(=O)N(C)C	L major viab 97
